Test [1] has as its target T1, D(2) dopamine receptor (Homo sapiens, UniProt P14416). Description: Tested for the inhibitory activity against Dopamine D2 receptor in infected Sf9 cells. Type of test: cell-based. The procedure, abridged: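 Membranes from Sf9 cells infected with AcMNPVrD2 baculovirus (non-G-protein coupled, low-affinity D2). Drugs up to 10^-5 M displace 0.1 nM [125I]-NCQ298 in 50 mM Tris pH 7.4, 120 mM NaCl, protease inhibitors, BSA 1 mg/mL. Incubation 30 min at 37 °C, filtration, gamma counting. Nonspecific binding with 10 μM (+)-butaclamol or 1 μM 7-OH-DPAT. Ki by nonlinear least-squares fitting.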

The target of test [2] is T2, Sigma non-opioid intracellular receptor 1 (Rattus norvegicus, UniProt Q9R0C9). Description: Tested for the inhibitory activity against sigma receptor rat cerebellar. The essentials: (§1)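 Rat cerebellar homogenate (65–75 μg) with 0.3–0.5 nM [125I]-S-(-)-trans-7-OH-PIPAT plus 15 nM spiperone and varying inhibitor, 20 min at 25 °C. Nonspecific binding: 10 μM haloperidol. Vacuum filtration through PEI-presoaked glass fiber filters, washed with ice-cold 50 mM Tris-HCl pH 7.4.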

In test [3] the target is T1, D(2) dopamine receptor. As to the kind of experiment: Tested for the inhibitory activity against D2H (high-affinity states) receptor in infected HEK 293 cells. It counts as cell-based, HEK293. The procedure, abridged:
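Competition binding on membranes of HEK293 cells expressing dopamine D2 receptors in high-affinity (G-protein coupled) states. Radioligand [125I]-R-(+)-trans-7-OH-PIPAT. […] Ki from iterative nonlinear least-squares curve fitting.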

The target of test [4] is T3, 5-hydroxytryptamine receptor 1A (Rattus norvegicus, UniProt P19327).
T3 sequence (P19327 whole entry): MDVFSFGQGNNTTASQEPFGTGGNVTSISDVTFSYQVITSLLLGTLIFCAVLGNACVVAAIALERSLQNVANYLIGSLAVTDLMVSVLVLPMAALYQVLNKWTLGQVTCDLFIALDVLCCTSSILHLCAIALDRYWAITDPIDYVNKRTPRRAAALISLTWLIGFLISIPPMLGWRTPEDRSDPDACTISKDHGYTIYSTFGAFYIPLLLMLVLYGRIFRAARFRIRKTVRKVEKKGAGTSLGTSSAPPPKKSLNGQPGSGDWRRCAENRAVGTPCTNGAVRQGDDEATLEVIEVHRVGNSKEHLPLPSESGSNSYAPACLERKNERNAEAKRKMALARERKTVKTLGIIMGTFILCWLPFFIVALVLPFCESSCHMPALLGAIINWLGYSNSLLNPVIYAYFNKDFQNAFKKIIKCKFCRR
Description: Tested for the inhibitory activity against 5-hydroxytryptamine 1A receptor in rat hippocampal. Type of test: tissue-based, Hippocampus. The essentials:
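Rat hippocampal homogenate in ice-cold 50 mM Tris-HCl pH 7.4, spun at 20000g for 20 min. Pellet lysed in water, preincubated at 37 °C to remove endogenous serotonin, then resuspended in Tris with 2 mM MgCl2. Nonspecific binding: 10 μM 5-HT. Filtration, γ counting, Ki by LIGAND fit.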

A further test deals with D(3) dopamine receptor (Homo sapiens, UniProt P35462). As to the kind of experiment: Tested for the inhibitory activity against Dopamine D3 receptor in infected Sf9 cells. Type of test: cell-based. The essentials: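 Membranes from Sf9 cells infected with AcMNPVrD3, in 50 mM Tris pH 7.4 with 120 mM NaCl, protease inhibitors and BSA 1 mg/mL. Nonspecific binding: 10 μM (+)butaclamol or 1 μM 7-OH-DPAT. Filtration onto PEI-soaked glass fiber, γ counting, LIGAND nonlinear fit.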

In test [5] the target is T2, Sigma non-opioid intracellular receptor 1. As to the kind of experiment: tested for the inhibitory activity against sigma receptor rat cerebellar. The procedure, abridged: as §1

The values that follow come from ChEMBL document CHEMBL1127788, “Iodinated 2-aminotetralins and 3-amino-1-benzopyrans: ligands for dopamine D2 and D3 receptors” (J Med Chem, 1994).

The structures appear in SMILES notation.

T1 sequence (P14416 whole entry): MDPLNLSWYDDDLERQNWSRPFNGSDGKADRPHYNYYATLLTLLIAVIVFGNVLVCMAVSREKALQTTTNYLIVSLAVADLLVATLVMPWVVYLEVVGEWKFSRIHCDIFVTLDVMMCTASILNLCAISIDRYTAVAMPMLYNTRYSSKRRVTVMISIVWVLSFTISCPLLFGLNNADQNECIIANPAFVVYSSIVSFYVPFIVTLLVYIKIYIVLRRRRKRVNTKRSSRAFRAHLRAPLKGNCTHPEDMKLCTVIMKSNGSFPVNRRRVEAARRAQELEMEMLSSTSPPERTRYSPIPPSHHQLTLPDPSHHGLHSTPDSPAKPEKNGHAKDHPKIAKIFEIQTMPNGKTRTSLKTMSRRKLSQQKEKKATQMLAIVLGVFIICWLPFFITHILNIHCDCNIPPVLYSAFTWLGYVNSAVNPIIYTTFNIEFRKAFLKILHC
Chain of D(3) dopamine receptor (P35462 whole entry): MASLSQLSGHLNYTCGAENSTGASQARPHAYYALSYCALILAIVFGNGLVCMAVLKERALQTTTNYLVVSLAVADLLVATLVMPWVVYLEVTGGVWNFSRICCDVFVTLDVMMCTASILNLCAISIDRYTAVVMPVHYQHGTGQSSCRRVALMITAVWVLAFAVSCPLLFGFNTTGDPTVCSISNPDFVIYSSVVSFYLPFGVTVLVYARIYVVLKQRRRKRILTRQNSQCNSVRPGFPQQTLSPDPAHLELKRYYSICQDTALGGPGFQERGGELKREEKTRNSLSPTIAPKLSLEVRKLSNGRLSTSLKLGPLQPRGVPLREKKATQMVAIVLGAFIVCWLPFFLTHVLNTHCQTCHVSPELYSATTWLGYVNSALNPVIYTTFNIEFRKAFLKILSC
T2 sequence (Q9R0C9 whole entry): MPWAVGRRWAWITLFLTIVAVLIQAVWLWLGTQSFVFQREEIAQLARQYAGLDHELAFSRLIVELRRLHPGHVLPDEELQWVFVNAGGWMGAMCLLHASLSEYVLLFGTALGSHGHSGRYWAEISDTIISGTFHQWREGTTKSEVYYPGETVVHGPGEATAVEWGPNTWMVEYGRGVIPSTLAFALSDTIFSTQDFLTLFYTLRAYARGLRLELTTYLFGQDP

What is called Ki is the dissociation constant of the complex between target and ligand, obtained from inhibition or displacement. With `CCCN(C/C=C/I)C1CCc2ccc(O)cc2C1` (centres undefined), the Ki amounted to 265 nM at D(2) dopamine receptor [1], 3.2 nM in test [2] and 6.6 nM at D(2) dopamine receptor [3].
On to `CCCN(C/C=C/I)C1COc2c(O)cccc2C1` (centres undefined), for which the Ki on D(2) dopamine receptor [1] was more than 5000 nM; in test [2], 492 nM; in test [4] it was 1270 nM; at D(3) dopamine receptor, 31.4 nM.
Regarding `CCCN(C/C=C/I)C1COc2ccc(O)cc2C1` (centres undefined), the Ki on D(2) dopamine receptor [1] is 784 nM; in test [2], more than 10000 nM; in test [4] it was 619 nM; on D(3) dopamine receptor, 6.69 nM.
Consider `CCCN(C/C=C/I)C1CCc2c(O)cccc2C1` (centres undefined), for which the Ki came out at 324 nM at D(2) dopamine receptor [1]; 1240 nM in test [2]; 47.9 nM in test [4]; 0.99 nM at D(3) dopamine receptor; 3.6 nM on D(2) dopamine receptor [3].
`CCCN(CCC)C1CCc2ccc(O)cc2C1` (centres undefined) yielded a Ki in test [2] of 23.2 nM.
Consider `Oc1ccc2c(c1)CC(NC/C=C/I)CC2` (centres undefined), for which the Ki at D(3) dopamine receptor came to 30.2 nM; in test [5] it was 1.68 nM.
`CCCN(C/C=C/I)C1CCc2cc(O)ccc2C1` (centres undefined): the Ki at D(2) dopamine receptor [1] was 547 nM; in test [2] it was 28.4 nM; in test [4], 297 nM; at D(3) dopamine receptor, 2.2 nM; at D(2) dopamine receptor [3], 9.7 nM.
